# Results taken from ChEMBL document CHEMBL5303300, “EUbOPEN Chemogenomics Library - Multiplex” (2023).
# “And” between values parts separate entries of the source, which are not always exact repeats. Equal values may be shown once.
# Tested on: HEK-293T
# Assay: Multiplex assay against HEK293T
# Assay type: toxicity, cell-based
# Settings: human, number of replicates 2
# Procedure, shortened: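 Live cells carried four stains from seeding: Hoechst33342, BioTracker Green Microtubule Cytoskeleton Dye, MitoTracker Red and Annexin V Alexa Fluor 680. They were imaged on a CQ1 microscope at 37°C and 5% CO2 after compound addition. Using CellPathfinder machine-learning gating, cells were split into Hoechst high-intensity objects or normal cells, normal cells into healthy, pyknosed or fragmented nuclei, and pyknosed cells into mitotic or apoptotic; tubulin, mitochondrial-mass and membrane-permeability phenotypes are per cents of healthy-nucleus cells.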
# [1] = 12 h, 1 µM, compound concentration 1 uM
# [2] = 12 h, 10 µM, compound concentration 10 uM
# [3] = 24 h, 1 µM, compound concentration 1 uM
# [4] = 24 h, 10 µM, compound concentration 10 uM
# [5] = 48 h, 1 µM, compound concentration 1 uM
# [6] = 48 h, 10 µM, compound concentration 10 uM
structure (smiles),measurement,setting,value
COc1ccc2cc(S(=O)(=O)N[C@H](CC(=O)N[C@H](Cc3ccc(CN4[C@H](C)CCC[C@@H]4C)cc3)C(=O)N(C)C(C)C)c3ccc4c(c3)OCO4)ccc2c1.Cl,Population Apoptotic (%),[1],40% and 62%
same,Population Fragmented Nuclei (%),[1],2% and 1%
same,Population Healthy Nuclei (%),[1],85% and 84%
same,Population Hoechst High Intensity Objects (%),[1],5% and 6%
same,Population Membrane Permeable-Phenotype (%),[1],5%
same,Population Mitochondria Different-Phenotype (%),[1],29% and 26%
same,Population Mitotic Cells (%),[1],59% and 37%
same,Population Normal (%),[1],94% and 93%
same,Population Pyknosed Nuclei (%),[1],11% and 13%
same,Population Tubulin-Different-Phenotype (%),[1],86% and 85%
same,Total Cell Count,[1],531 and 472
same,Population Apoptotic (%),[2],76% and 70%
same,Population Fragmented Nuclei (%),[2],1% and 3%
same,Population Healthy Nuclei (%),[2],82% and 83%
same,Population Hoechst High Intensity Objects (%),[2],10% and 9%
same,Population Membrane Permeable-Phenotype (%),[2],1% and 4%
same,Population Mitochondria Different-Phenotype (%),[2],82% and 70%
same,Population Mitotic Cells (%),[2],23% and 29%
same,Population Normal (%),[2],89% and 90%
same,Population Pyknosed Nuclei (%),[2],15% and 12%
same,Population Tubulin-Different-Phenotype (%),[2],85% and 82%
same,Total Cell Count,[2],395 and 352
same,Population Apoptotic (%),[3],52% and 56%
same,Population Fragmented Nuclei (%),[3],5%
same,Population Healthy Nuclei (%),[3],86% and 83%
same,Population Hoechst High Intensity Objects (%),[3],6% and 9%
same,Population Membrane Permeable-Phenotype (%),[3],4%
same,Population Mitochondria Different-Phenotype (%),[3],19% and 22%
same,Population Mitotic Cells (%),[3],47% and 43%
same,Population Normal (%),[3],93% and 90%
same,Population Pyknosed Nuclei (%),[3],7% and 10%
same,Population Tubulin-Different-Phenotype (%),[3],74% and 73%
same,Total Cell Count,[3],766 and 588
same,Population Apoptotic (%),[4],80% and 69%
same,Population Fragmented Nuclei (%),[4],2% and 5%
same,Population Healthy Nuclei (%),[4],76% and 75%
same,Population Hoechst High Intensity Objects (%),[4],10% and 15%
same,Population Membrane Permeable-Phenotype (%),[4],1% and 2%
same,Population Mitochondria Different-Phenotype (%),[4],88% and 86%
same,Population Mitotic Cells (%),[4],19% and 30%
same,Population Normal (%),[4],89% and 84%
same,Population Pyknosed Nuclei (%),[4],20% and 19%
same,Population Tubulin-Different-Phenotype (%),[4],78% and 75%
same,Total Cell Count,[4],417 and 393
same,Population Apoptotic (%),[5],18% and 44%
same,Population Fragmented Nuclei (%),[5],10% and 8%
same,Population Healthy Nuclei (%),[5],84% and 85%
same,Population Hoechst High Intensity Objects (%),[5],8% and 9%
same,Population Membrane Permeable-Phenotype (%),[5],6% and 3%
same,Population Mitochondria Different-Phenotype (%),[5],5% and 4%
same,Population Mitotic Cells (%),[5],81% and 55%
same,Population Normal (%),[5],91% and 90%
same,Population Pyknosed Nuclei (%),[5],4% and 6%
same,Population Tubulin-Different-Phenotype (%),[5],44% and 41%
same,Total Cell Count,[5],1592 and 1105
same,Population Apoptotic (%),[6],88% and 78%
same,Population Fragmented Nuclei (%),[6],6% and 9%
same,Population Healthy Nuclei (%),[6],81% and 80%
same,Population Hoechst High Intensity Objects (%),[6],14% and 17%
same,Population Membrane Permeable-Phenotype (%),[6],2% and 3%
same,Population Mitochondria Different-Phenotype (%),[6],78% and 79%
same,Population Mitotic Cells (%),[6],12% and 21%
same,Population Normal (%),[6],85% and 82%
same,Population Pyknosed Nuclei (%),[6],11% and 10%
same,Population Tubulin-Different-Phenotype (%),[6],84% and 87%
same,Total Cell Count,[6],498 and 427
COc1ccc(CC[C@@H](OC(=O)[C@@H]2CCCCN2C(=O)[C@H](c2cc(OC)c(OC)c(OC)c2)C2CCCCC2)c2cccc(OCCN3CCOCC3)c2)cc1OC,Population Apoptotic (%),[1],53% and 42%
same,Population Fragmented Nuclei (%),[1],5% and 3%
same,Population Healthy Nuclei (%),[1],82% and 83%
same,Population Hoechst High Intensity Objects (%),[1],7% and 6%
same,Population Membrane Permeable-Phenotype (%),[1],7% and 6%
same,Population Mitochondria Different-Phenotype (%),[1],27% and 28%
same,Population Mitotic Cells (%),[1],46% and 57%
same,Population Normal (%),[1],92% and 93%
same,Population Pyknosed Nuclei (%),[1],11% and 12%
same,Population Tubulin-Different-Phenotype (%),[1],77% and 92%
same,Total Cell Count,[1],574 and 636
same,Population Apoptotic (%),[2],70% and 68%
same,Population Fragmented Nuclei (%),[2],2%
same,Population Healthy Nuclei (%),[2],85% and 83%
same,Population Hoechst High Intensity Objects (%),[2],10% and 11%
same,Population Membrane Permeable-Phenotype (%),[2],2%
same,Population Mitochondria Different-Phenotype (%),[2],75% and 72%
same,Population Mitotic Cells (%),[2],29% and 31%
same,Population Normal (%),[2],89% and 88%
same,Population Pyknosed Nuclei (%),[2],12% and 13%
same,Population Tubulin-Different-Phenotype (%),[2],68% and 58%
same,Total Cell Count,[2],560 and 485
same,Population Apoptotic (%),[3],46% and 44%
same,Population Fragmented Nuclei (%),[3],9% and 4%
same,Population Healthy Nuclei (%),[3],81% and 86%
same,Population Hoechst High Intensity Objects (%),[3],10% and 8%
same,Population Membrane Permeable-Phenotype (%),[3],8% and 7%
same,Population Mitochondria Different-Phenotype (%),[3],12% and 18%
same,Population Mitotic Cells (%),[3],53% and 55%
same,Population Normal (%),[3],89% and 91%
same,Population Pyknosed Nuclei (%),[3],8%
same,Population Tubulin-Different-Phenotype (%),[3],64% and 80%
same,Total Cell Count,[3],873 and 879
same,Population Apoptotic (%),[4],72% and 63%
same,Population Fragmented Nuclei (%),[4],2%
same,Population Healthy Nuclei (%),[4],82% and 81%
same,Population Hoechst High Intensity Objects (%),[4],8% and 13%
same,Population Membrane Permeable-Phenotype (%),[4],0%
same,Population Mitochondria Different-Phenotype (%),[4],89% and 88%
same,Population Mitotic Cells (%),[4],27% and 36%
same,Population Normal (%),[4],91% and 86%
same,Population Pyknosed Nuclei (%),[4],14% and 15%
same,Population Tubulin-Different-Phenotype (%),[4],56% and 52%
same,Total Cell Count,[4],512 and 487
same,Population Apoptotic (%),[5],30% and 18%
same,Population Fragmented Nuclei (%),[5],8% and 13%
same,Population Healthy Nuclei (%),[5],87% and 83%
same,Population Hoechst High Intensity Objects (%),[5],9% and 8%
same,Population Membrane Permeable-Phenotype (%),[5],6%
same,Population Mitochondria Different-Phenotype (%),[5],5% and 4%
same,Population Mitotic Cells (%),[5],69% and 81%
same,Population Normal (%),[5],90% and 91%
same,Population Pyknosed Nuclei (%),[5],3% and 2%
same,Population Tubulin-Different-Phenotype (%),[5],67% and 48%
same,Total Cell Count,[5],1619 and 1643
same,Population Apoptotic (%),[6],84% and 73%
same,Population Fragmented Nuclei (%),[6],3% and 5%
same,Population Healthy Nuclei (%),[6],84% and 83%
same,Population Hoechst High Intensity Objects (%),[6],9% and 11%
same,Population Membrane Permeable-Phenotype (%),[6],1%
same,Population Mitochondria Different-Phenotype (%),[6],79% and 83%
same,Population Mitotic Cells (%),[6],15% and 26%
same,Population Normal (%),[6],90% and 88%
same,Population Pyknosed Nuclei (%),[6],11%
same,Population Tubulin-Different-Phenotype (%),[6],62% and 60%
same,Total Cell Count,[6],551 and 526
CC(C)N1CCN(Cc2cnc(-c3cc(-c4cccc5[nH]ccc45)cc4[nH]ncc34)o2)CC1 [NEMIRALISIB],Population Apoptotic (%),[1],45% and 59%
same,Population Fragmented Nuclei (%),[1],5% and 3%
same,Population Healthy Nuclei (%),[1],77% and 74%
same,Population Hoechst High Intensity Objects (%),[1],12% and 13%
same,Population Membrane Permeable-Phenotype (%),[1],4% and 2%
same,Population Mitochondria Different-Phenotype (%),[1],18% and 22%
same,Population Mitotic Cells (%),[1],54% and 40%
same,Population Normal (%),[1],87% and 86%
same,Population Pyknosed Nuclei (%),[1],16% and 21%
same,Population Tubulin-Different-Phenotype (%),[1],69% and 70%
same,Total Cell Count,[1],748 and 665
same,Population Apoptotic (%),[2],62% and 64%
same,Population Fragmented Nuclei (%),[2],2% and 3%
same,Population Healthy Nuclei (%),[2],87% and 84%
same,Population Hoechst High Intensity Objects (%),[2],11% and 7%
same,Population Membrane Permeable-Phenotype (%),[2],5% and 3%
same,Population Mitochondria Different-Phenotype (%),[2],46% and 61%
same,Population Mitotic Cells (%),[2],37% and 35%
same,Population Normal (%),[2],88% and 92%
same,Population Pyknosed Nuclei (%),[2],9% and 12%
same,Population Tubulin-Different-Phenotype (%),[2],98%
same,Total Cell Count,[2],425 and 404
same,Population Apoptotic (%),[3],52% and 61%
same,Population Fragmented Nuclei (%),[3],10% and 6%
same,Population Healthy Nuclei (%),[3],75% and 74%
same,Population Hoechst High Intensity Objects (%),[3],9% and 11%
same,Population Membrane Permeable-Phenotype (%),[3],2%
same,Population Mitochondria Different-Phenotype (%),[3],7% and 8%
same,Population Mitotic Cells (%),[3],47% and 38%
same,Population Normal (%),[3],90% and 88%
same,Population Pyknosed Nuclei (%),[3],13% and 19%
same,Population Tubulin-Different-Phenotype (%),[3],40% and 42%
same,Total Cell Count,[3],1140 and 951
same,Population Apoptotic (%),[4],50% and 57%
same,Population Fragmented Nuclei (%),[4],3%
same,Population Healthy Nuclei (%),[4],85% and 78%
same,Population Hoechst High Intensity Objects (%),[4],18% and 14%
same,Population Membrane Permeable-Phenotype (%),[4],3%
same,Population Mitochondria Different-Phenotype (%),[4],39% and 57%
same,Population Mitotic Cells (%),[4],50% and 42%
same,Population Normal (%),[4],81% and 85%
same,Population Pyknosed Nuclei (%),[4],11% and 17%
same,Population Tubulin-Different-Phenotype (%),[4],94% and 96%
same,Total Cell Count,[4],468 and 473
same,Population Apoptotic (%),[5],21% and 33%
same,Population Fragmented Nuclei (%),[5],17% and 10%
same,Population Healthy Nuclei (%),[5],78% and 84%
same,Population Hoechst High Intensity Objects (%),[5],10%
same,Population Membrane Permeable-Phenotype (%),[5],6% and 2%
same,Population Mitochondria Different-Phenotype (%),[5],0% and 1%
same,Population Mitotic Cells (%),[5],78% and 66%
same,Population Normal (%),[5],89%
same,Population Pyknosed Nuclei (%),[5],4%
same,Population Tubulin-Different-Phenotype (%),[5],19%
same,Total Cell Count,[5],2776 and 2131
same,Population Apoptotic (%),[6],51% and 60%
same,Population Fragmented Nuclei (%),[6],8% and 7%
same,Population Healthy Nuclei (%),[6],84% and 85%
same,Population Hoechst High Intensity Objects (%),[6],11% and 15%
same,Population Membrane Permeable-Phenotype (%),[6],6% and 7%
same,Population Mitochondria Different-Phenotype (%),[6],28% and 18%
same,Population Mitotic Cells (%),[6],48% and 40%
same,Population Normal (%),[6],88% and 84%
same,Population Pyknosed Nuclei (%),[6],6% and 7%
same,Population Tubulin-Different-Phenotype (%),[6],86% and 80%
same,Total Cell Count,[6],815 and 665
CS(=O)(=O)c1ccc(C(=O)Nc2cccc(COc3cc(F)c(Br)cc3CN3CC[C@H](O)C3)c2)c(Cl)c1.O=CO,Population Apoptotic (%),[1],58% and 54%
same,Population Pyknosed Nuclei (%),[1],13% and 21%
same,Total Cell Count,[1],586 and 531
same,Population Apoptotic (%),[2],57% and 73%
same,Population Mitotic Cells (%),[2],42%
same,Population Pyknosed Nuclei (%),[2],11% and 17%
same,Total Cell Count,[2],505 and 443
same,Population Apoptotic (%),[3],53% and 54%
same,Population Mitotic Cells (%),[3],46%
same,Population Pyknosed Nuclei (%),[3],11% and 10%
same,Total Cell Count,[3],800 and 910
same,Population Apoptotic (%),[4],65% and 73%
same,Population Mitotic Cells (%),[4],34%
same,Population Pyknosed Nuclei (%),[4],16% and 13%
same,Total Cell Count,[4],426 and 549
same,Population Apoptotic (%),[5],18% and 28%
same,Population Mitotic Cells (%),[5],81% and 71%
same,Population Pyknosed Nuclei (%),[5],3% and 4%
same,Total Cell Count,[5],2227 and 1546
same,Population Apoptotic (%),[6],61% and 60%
same,Population Mitotic Cells (%),[6],38% and 39%
same,Population Pyknosed Nuclei (%),[6],10% and 8%
same,Total Cell Count,[6],595 and 738
